Results on four compounds are retold here after ChEMBL document CHEMBL1141797, “Norsesquiterpenes from the brown alga Dictyopteris divaricata” (J Nat Prod, 2005).

A word on the IC50: it is the point on the concentration scale where inhibition reaches its midpoint. Read a high IC50 as a need for much substance.

The subject of the first experiment is BGC-823. Kind of experiment: Cytotoxicity against human BGC823 cells by MTT method. The experiment is classed as functional, cell-based. In short, it runs like this:
(§1)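 MTT colorimetric read-out of cell viability, expressed as IC50 in µg/mL. Human tumour lines by origin: A549 lung adenocarcinoma, BGC-823 stomach cancer, MCF-7 breast cancer, Bel7402 hepatoma, HCT-8 colon cancer.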
Background: Formazan colour is commonly taken as a measure of viable cells.
Regarding `CC(C)[C@@H]1CC[C@@H](C)[C@]2(O)CC(=O)C=C12`, the IC50 was > 10 µg/mL.

Turning to `CC(C)[C@@H]1CC[C@@H](C)[C@@]2(O)CC(=O)C=C12`, the IC50 was > 10 µg/mL.

Regarding `CC(C)[C@H]1CC[C@H](C)C2=CC(=O)C[C@@]21O`, the IC50 was > 10 µg/mL.

Consider `CC(C)[C@@H]1CC[C@@H](C)[C@]2(O)CCC(=O)C=C12`, for which the IC50 was > 10 µg/mL.

In the next experiment the test system is Bel-7402. Kind of experiment: Cytotoxicity against human Bel7402 cells by MTT method. It is filed as functional, cell-based. In short, it runs like this:
as §1
For `CC(C)[C@@H]1CC[C@@H](C)[C@]2(O)CC(=O)C=C12`, the IC50 was > 10 µg/mL.

`CC(C)[C@@H]1CC[C@@H](C)[C@@]2(O)CC(=O)C=C12`: the 50% inhibitory concentration (IC50) is > 10 µg/mL.

For the compound `CC(C)[C@H]1CC[C@H](C)C2=CC(=O)C[C@@]21O`, the IC50 is > 10 µg/mL.

With `CC(C)[C@@H]1CC[C@@H](C)[C@]2(O)CCC(=O)C=C12`, the IC50 was > 10 µg/mL.

The next experiment concerns HCT-8. Put plainly: Cytotoxicity against human HCT8 cells by MTT method. It is filed as functional, cell-based. In short, it runs like this: as §1
Regarding `CC(C)[C@@H]1CC[C@@H](C)[C@]2(O)CC(=O)C=C12`, the half-maximal inhibitory concentration (IC50) is > 10 µg/mL.

With `CC(C)[C@@H]1CC[C@@H](C)[C@@]2(O)CC(=O)C=C12`, the IC50 was > 10 µg/mL.

Turning to `CC(C)[C@H]1CC[C@H](C)C2=CC(=O)C[C@@]21O`, the IC50 is > 10 µg/mL.

Turning to `CC(C)[C@@H]1CC[C@@H](C)[C@]2(O)CCC(=O)C=C12`, the IC50 was > 10 µg/mL.

The next experiment concerns A549. Put plainly: Cytotoxicity against human A549 cells by MTT method. The experiment is classed as functional, cell-based. In short, it runs like this:
as §1
For `CC(C)[C@@H]1CC[C@@H](C)[C@]2(O)CC(=O)C=C12`, the half-inhibitory concentration (IC50) is > 10 µg/mL.

On to `CC(C)[C@@H]1CC[C@@H](C)[C@@]2(O)CC(=O)C=C12`, for which the IC50 is > 10 µg/mL.

With `CC(C)[C@H]1CC[C@H](C)C2=CC(=O)C[C@@]21O`, the IC50 is > 10 µg/mL.

Regarding `CC(C)[C@@H]1CC[C@@H](C)[C@]2(O)CCC(=O)C=C12`, the concentration for half-maximal inhibition (IC50) is > 10 µg/mL.

The test system of a further experiment is MCF7. Put plainly: Cytotoxicity against human MCF7 cells by MTT method. The experiment is classed as functional, cell-based. In outline:
as §1
For the compound `CC(C)[C@@H]1CC[C@@H](C)[C@]2(O)CC(=O)C=C12`, the IC50 is > 10 µg/mL.

Turning to `CC(C)[C@@H]1CC[C@@H](C)[C@@]2(O)CC(=O)C=C12`, the half-maximal inhibitory concentration (IC50) was > 10 µg/mL.

Take `CC(C)[C@H]1CC[C@H](C)C2=CC(=O)C[C@@]21O`: the concentration for half-maximal inhibition (IC50) is > 10 µg/mL.

With `CC(C)[C@@H]1CC[C@@H](C)[C@]2(O)CCC(=O)C=C12`, the IC50 is > 10 µg/mL.
